Test results published in ChEMBL document CHEMBL3352401, “Synthesis and antiviral activity of new phenylimidazopyridines and N-benzylidenequinolinamines derived by molecular simplification of phenylimidazo[4,5-g]quinolines” (Eur J Med Chem, 2014).

Legend:
Yellow fever virus = test: Antiviral activity against Yellow fever virus 17D Stamaril Pasteur J07B01 infected in BHK21 cells assessed as protection from virus-induced cytopathogenicity after 3 to 4 days by MTT method; type: functional, cell-based; settings: Stamaril Pasteur J07B01, BHK-21
In short: (§1)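 Confluent monolayers grown overnight (BHK-21 at 5×10⁴ cells/well for YFV and Reo-1; MDBK at 3×10⁴ cells/well for BVDV). Infection at m.o.i. 0.01 for 2 h in maintenance MEM-Earle with 0.5% inactivated FBS, then serial compound dilutions added. Viability read by MTT after 3–4 days at 37 °C. EC50 taken from linear regression against untreated controls.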

[1] = Cytotoxicity against mock-infected bovine MDBK cells assessed as reduction in proliferation after 72 hrs by MTT method; type: cell-based, Bos taurus; settings: cattle
In short: (§2)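 MDBK and BHK cells seeded at 6 × 10⁵ and 1 × 10⁶ cells/mL respectively. Medium was MEM-Earle with L-glutamine, 1 mM pyruvate and kanamycin, plus 10% horse serum (MDBK) or 10% FBS (BHK). Cells exposed to serial compound dilutions at 37 °C, 5% CO₂; MTT viability read at 72 h. CC50 by linear regression versus untreated controls.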

[2] = Half life in plasma (unknown origin); type: ADME, cell-free; settings: unidentified
In short: (§3)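 Compound kept at 37 °C in pH 7.4 phosphate buffer (chemical) or plasma (enzymatic), sampled hourly. Plasma aliquots extracted with acetonitrile (1:2) and centrifuged 1000 g for 10 min. Supernatant or buffer analysed by reversed-phase HPLC, methanol/water 80:20, detection at 250 nm. Pseudo-first-order t½ taken from the slope of log remaining compound versus time.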

[3] = Half life in pH 7.4 buffered solution; type: physicochemical; in short: as §3
[4] = Antiviral activity against Simian virus 12 3651 (ATCC VR- 214) infected in BHK21 cells assessed as protection from virus-induced cytopathogenicity after 3 to 4 days by MTT method; type: functional, cell-based; settings: BHK-21; in short: as §1
[5] = test system: Vesicular stomatitis Indiana virus; test: Antiviral activity against Vesicular stomatitis Indiana virus ATCC VR 158 infected in Vero 76 cells after 2 days by plaque reduction assays; type: functional, organism-based; settings: ATCC VR 158, Vero 76, 48 h
[6] = test system: Human poliovirus 1 strain Sabin; test: Antiviral activity against Poliovirus 1 strain Sabin ATCC VR-1562 infected in Vero 76 cells after 2 days by plaque reduction assays; type: functional, organism-based; settings: Enterovirus C, ATCC VR-1562, Vero 76, 48 h
[7] = Antiviral activity against Vaccinia virus Lister ATCC VR-1549 infected in Vero 76 cells after 3 days by plaque reduction assays; type: functional, cell-based; settings: ATCC VR-1549, Vero 76, 72 h
[8] = Cytotoxicity against mock-infected African green monkey Vero 76 cells assessed as reduction in proliferation after 48 to 96 hrs by MTT method; type: cell-based; settings: chlorocebus sabaeus, Vero 76 cells (mock-infected)
In short: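 Vero-76 cells seeded at 4 × 10⁵ cells/mL in D-MEM with L-glutamine, kanamycin and 10% FBS. Incubated at 37 °C, 5% CO₂, with or without serial dilutions of compound; viability read by MTT after 48–96 h. Run in parallel with antiviral assays. CC50 obtained by linear regression of % of untreated control.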

Coxsackievirus B5 = test: Antiviral activity against Coxsackievirus B5 Faulkner (ATCC VR-185) infected in Vero 76 cells after 3 days by plaque reduction assays; type: functional, organism-based; settings: Enterovirus B, Vero 76, 72 h
[9] = Cytotoxicity against mock-infected hamster BHK21 cells assessed as reduction in proliferation after 72 hrs by MTT method; type: cell-based, Mesocricetus auratus, BHK-21; in short: as §2
Human alphaherpesvirus 1 = test: Antiviral activity against Human herpesvirus 1 strain KOS ATCC VR- 1493 infected in Vero 76 cells after 3 days by plaque reduction assays; type: functional, organism-based; settings: Human alphaherpesvirus 1, KOS ATCC VR1493, Vero 76, 72 h
[10] = Cytotoxicity against mock-infected human MT4 cells assessed as reduction in proliferation after 96 hrs by MTT method; type: cell-based
In short: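 Exponentially growing MT-4 cells seeded at 1 × 10⁵ cells/mL in RPMI-1640 with 10% FBS, penicillin and streptomycin. Held 96 h at 37 °C, 5% CO₂ with or without serial compound dilutions; viability by MTT. Compounds dissolved in DMSO at 100 mM stock, then diluted in medium. CC50 by linear regression.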

[11] = Antiviral activity against Bovine viral diarrhea virus 1-NADL ATCC VR-534 infected in MDBK cells assessed as protection from virus-induced cytopathogenicity after 3 to 4 days by MTT method; type: functional, cell-based; settings: Bovine viral diarrhea virus isolates and strains, ATCC VR-534, MDBK; in short: as §1
[12] = Antiviral activity against Human respiratory syncytial virus A2 ATCC VR-1540 infected in Vero 76 cells after 5 days by plaque reduction assays; type: functional, cell-based; settings: ATCC VR-1540, Vero 76, 120 h
[13] = Ratio of Cidofovir EC50 to compound EC50 for Vaccinia virus Lister ATCC VR-1549 infected in Vero 76 cells after 3 days by plaque reduction assays; type: functional
[14] = test system: Human immunodeficiency virus 1; test: Antiviral activity against HIV-13B infected in MT4 cells assessed as protection from virus-induced cytopathogenicity after 4 days by MTT method; type: functional, organism-based; settings: Human immunodeficiency virus 1, 3B, MT4, 96 h
In short: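 HIV-1 IIIB, taken from persistently infected H9/IIIB supernatant. MT-4 cells (1×10⁴/well) in RPMI with serial compound dilutions, infected with 100 CCID50 (m.o.i. 0.01). Viability by MTT after 4 days at 37 °C. EC50 = 50% protection from cytopathogenicity, by linear regression against untreated controls. Compounds kept as 100 mM DMSO stocks, diluted in medium.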

SMILES	EC50 (Yellow fever virus) [µM]	CC50 at 72 h [1] [µM]	half-life [2] [h]	half-life [3] [h]	EC50 [4] [µM]	EC50 [5] [µM]	EC50 [6] [µM]	EC50 [7] [µM]	CC50 [8] [µM]	EC50 (Coxsackievirus B5) [µM]	CC50 at 72 h [9] [µM]	EC50 (Human alphaherpesvirus 1) [µM]	CC50 at 96 h [10] [µM]	EC50 [11] [µM]	EC50 [12] [µM]	Ratio EC50 [13]	EC50 [14] [µM]
N#Cc1ccc(-c2nc3cc(Br)cnc3[nH]2)cc1	> 100	> 100	2	> 4	> 100	> 73	> 73	2	73	> 73	> 100	15	53	> 100	> 73	10	
N#Cc1ccc(/C=N/c2cc3c(=O)cc[nH]c3c(Cl)c2N)cc1	> 87	> 100			> 100	> 100	> 100	> 100	> 100	> 100	> 100	> 100	> 100	28	> 100		> 100
